The source made the active and inactive calls. No cut-off for these calls is given here.
Legend:
[1] = organism: Rattus norvegicus; assay: Tested for effective dose in rat adjuvant-induced polyarthritis (AA) test in III phase; assay type: functional
[2] = organism: Homo sapiens; assay: Tested for in vitro inhibition of collagen-induced aggregation of human platelets; assay type: functional
[3] = organism: Rattus norvegicus; assay: Tested for effective dose in rat adjuvant-induced polyarthritis (AA) test in II phase; assay type: functional
[4] = system: Rattus norvegicus; assay: Tested for ulcerogenic activity by peroral administration in rat; assay type: functional
How it was run: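 Rats were given the compound by mouth at doses up to 100 mg/kg, and ulcerogenic activity was assessed.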

[5] = system: Rattus norvegicus; assay: Tested for analgesic activity in acetylcholine-induced body constriction assay by peroral administration; assay type: functional; details: po
[6] = system: Rattus norvegicus; assay: Tested for effective dose in rat adjuvant-induced polyarthritis (AA) test in II phase. Not Active (NA) up to 125 mg/kg peroral dose; assay type: functional, organism-based; design: dose 125 mg/kg
[7] = system: Rattus norvegicus; assay: Tested for analgesic activity in acetylcholine-induced body constriction assay. Not Active (NA) upto 100 mg/kg peroral dose; assay type: functional, organism-based; design: dose 100 mg/kg
[8] = system: Rattus norvegicus; assay: Tested for effective dose in rat adjuvant-induced polyarthritis (AA) test in III phase. Not Active (NA) up to 125 mg/kg peroral dose; assay type: functional, organism-based; design: dose 125 mg/kg

SMILES | ED50 [1] [mg/kg] | IC50 [2] [nM] | ED50 [3] [mg/kg] | UD50 [4] [mg/kg] | ED50 [5] [mg/kg] | ED50 [6] | ED50 [7] | ED50 [8]
Cc1cc(CC(=O)[O-])n(C)c1C(=O)c1ccc(Cl)cc1.O.O.[Na+] [ZOMEPIRAC SODIUM] | 5.67 | 1630 | 0.72 | 13.9 | 0.72 |  |  | 
Cn1c(CC(=O)O)cc(CO)c1C(=O)c1ccc(Cl)cc1 |  | 529000 |  |  |  | inactive | inactive | inactive
COc1ccc2c(c1)c(CC(=O)O)c(C)n2C(=O)c1ccc(Cl)cc1 [INDOMETHACIN] |  | 1800 |  |  |  |  |  | 

From ChEMBL document CHEMBL1121534, “Synthesis and biological activity of 5-(4-chlorobenzoyl)-4-(hydroxymethyl)-1-methyl-1H-pyrrole-2-acetic acid, a major metabolite of zomepirac sodium” (J Med Chem, 1980)
